# Compound activity (PubChem)
# RAM network inh: blocks the yeast RAM network; S. cerevisiae dse1pr::URA3 reporter, 5-FOA growth OD615, 2 d; analog-sensitive cbk1-as2 kinase mutant strain; 1.8% of 190,000 active; AID 868; inhibition, % at 50 µM;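 active = inhibition above a set limit, 3 SD over mean compound inhibition, cut at about 8.4% in these data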;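 also: 0% = DMSO-only wells with no growth and 100% = 10 µM 1-NA-PP1 full growth; inhibition rescues growth on 5-FOA so higher OD means more RAM inhibition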
# BB579 growth dn: yeast BB579 growth reduction in restrictive medium; 0.51% of 140,000 active; S. cerevisiae BB579 growth, OD615, 48 h; inhibition, % at 10 µM;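 active = inhibition above a set limit, 3 SD over the mean compound inhibition, cut at about 44% in these data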
#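 Test system: Saccharomyces cerevisiae DeaD strain BB579, replicative lifespan model yeast | Buffer or medium: Restrictive CSMM-D medium | Doses: One dose, 10 µM compound with 0.25% DMSO | Incubation: 48 h exposure, 30 °C | Detection: Culture absorbance at 615 nm | Control set: Amphotericin B at 10 µg/mL as positive control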
# Yeast lifespan up: extends the lifespan of yeast | S. cerevisiae growth with nicotinamide, OD615; deaD strain in restrictive glucose medium | inhibition of the nicotinamide effect, % at 10 µM | 0.68% of 130,000 active;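 active = inhibition above a set limit, placed 3 SD over the median of all compounds, cut at about 26% in these data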;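 also: 0% = nicotinamide-treated wells and 100% = cells grown without nicotinamide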
#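 System: Modified budding yeast, DeaD strain | Buffer or medium: Restrictive glucose medium | Also added: 1.5 mM nicotinamide | Doses: 10 µM single point, 0.25% DMSO | Schedule: 48 h compound exposure at 30 °C, humidified | Detection: Absorbance at 615 nm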
# SDO1 yeast rescue: compounds rescuing growth of sdo1-depleted yeast, bone marrow failure model. S. cerevisiae sdo1-depleted JHY4D growth rescue, OD600 30 h; hits give high values; pdr5 snq2 efflux-pump mutant strain. AID 817. 0.21% of 140,000 active. z-score at 10 µM;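 active = z-score above 3 at both the 24 hr and the 30 hr optical density reads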;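 also: z-score against mean and SD of all compound wells on the same plate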
# RAM 5-FOA: RAM network inhibitors in efflux-deficient yeast | AID 1305 | 1,200 tested, under 10 active | S. cerevisiae efflux-deficient reporter strain, 5-FOA growth OD615, 2 days | shares compounds with RAM network inh | max inhibition, %; call rule not given here;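 also: plate controls were vehicle for no effect and reference inhibitor for full effect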
# Starred values were filed as active, the others as inactive; . = no result given. An excerpt weighted towards active compounds, which were near 2.7% of everything screened.
SMILES,RAM network inh,BB579 growth dn,Yeast lifespan up,SDO1 yeast rescue,RAM 5-FOA
CCc1[nH]nc(C(=O)N2CCCC(CCC(=O)N3CCN(c4ccccn4)CC3)C2)c1C (stereo not drawn),-1,.,.,.,.
Cc1ccc(C)c(N2CCN(C(=O)c3ccc(Cn4c(=S)[nH]c5ccc(N6CCOCC6)cc5c4=O)cc3)CC2)c1,13*,.,.,.,3
Cc1ccc(C(=O)C(OC(=O)CCC(=O)Nc2cccc(C)c2)c2ccccc2)cc1 (stereo not drawn),13*,-41,-30,1.9,4
Cc1nsc(Nc2ccccc2)c1C#N,0,.,.,.,.
OC(COC(c1ccc(Cl)cc1)c1ccc(Cl)cc1)CN1CCN(c2ccccn2)CC1 (stereo not drawn),0,-28,6,-1.9,.
CCCCCOC(=O)C1C(c2ccccc2)C(C(=O)O)C1c1ccccc1 (stereo not drawn),15*,-38,32*,-0.69,3
C=CCN(c1ccccc1Cl)S(=O)(=O)c1cccc(C(=O)NCCc2ccc(OC)cc2)c1,14*,-50,8,-0.63,4
O=C(Nc1ccc(-c2nc3ccccc3s2)cc1)c1cc(-n2cnnc2)ccc1Cl,16*,-24,-5,0.19,5
COc1cc(-c2cc(C(=O)Nc3ccc(S(=O)(=O)NCc4ccco4)cc3)c3ccccc3n2)cc(OC)c1OC,13*,-10,6,2.1,4
CC(C)CN1CCN(Cc2ccc3ncccc3c2)CC1CCO (stereo not drawn),2,.,.,.,.
CC1=NN(c2nc(-c3ccc(C)cc3)cs2)C(=O)C1N=Nc1ccc(C(N)=O)cc1 (stereo not drawn),12*,.,.,.,7
CCOC(=O)c1cccc(NC(=O)CSc2nnc(COc3ccccc3)n2CC)c1,14*,-33,-6,-1.5,3
CC1=C(C(=O)OCc2ccccc2)C(c2ccc(Cl)cc2)NC(=O)N1CCCCCC(=O)O (stereo not drawn),4,-23,21,-0.2,.
CCCCc1ccc(N=N/C(C(=O)Nc2ccccc2OC)=C(/C)O)cc1,20*,-58,14,0.24,8
c1ccc(CN2CCN(CCCNc3ccc4nnc(-c5ccccc5)n4n3)CC2)cc1,-1,-5,-1,1.5,.
O=[N+]([O-])c1ccc(CSc2nc3ccccc3o2)cc1,2,-14,3,-1.2,.
COc1cc(NC(=O)COC(=O)c2n[nH]c3ccccc23)c(C)cc1[N+](=O)[O-],5,.,.,.,.
COc1cc(NC(=O)COC(=O)Cc2ccc(-c3ccccc3)cc2)cc(OC)c1,17*,-28,-3,-0.81,4
O=c1c(/C=N/O)coc2ccc3ccccc3c12,23*,10,-12,-0.56,1
CN1CCN(C2=Cc3ccccc3Sc3cc(F)c(F)cc32)CC1,2,1,.,-2.5,.
O=C(Cc1cccs1)N(CC1CCCO1)C1(C(=O)NC2CCCC2)CCCCC1 (stereo not drawn),1,.,.,.,.
Nc1ccc(C(=O)c2cccs2)cc1[N+](=O)[O-],13*,.,.,.,13
Cc1ccc(C(=O)O/N=C\c2ccc(N3CCOCC3)c([N+](=O)[O-])c2)cc1,4,-58,-21,0.53,.
CCN1CCc2c(sc(NC(=O)Nc3ccc(Cl)c(Cl)c3)c2C(N)=O)C1,-1,-33,-2,-1.1,.
COc1ccc(CC(=O)Nc2cc3oc4ccccc4c3cc2OC)cc1,12*,-35,1,-0.96,3
SMILES,RAM network inh,BB579 growth dn,Yeast lifespan up,SDO1 yeast rescue,RAM 5-FOA
COc1ccc(-c2nc(NC(=O)CCNC(=O)c3ccco3)sc2C)cc1,1,.,.,.,.
CCC(C)[C@@H](CN(N=O)[C@@H](Cc1ccccc1)CN(C)N=O)N(CCc1ccccc1)N=O (stereo partly drawn),30*,.,.,.,3
C=CCOC(=O)/C(=C/c1cccc2ccccc12)NC(=O)c1ccccc1,42*,-45,9,-0.88,2
O=C(OCc1nnc(-c2ccccc2)o1)C12CC3CC(CC(Br)(C3)C1)C2,21*,.,.,.,2
CC(C)CC(NC(N)=O)C(=O)OCC(=O)Nc1ccc(OC(F)F)cc1 (stereo not drawn),0,.,.,.,.
CN1C(=O)/C(=C/c2ccccc2Cl)Sc2ccc(C(=O)NCc3cccnc3)cc21,-2,.,.,.,.
CCOC(=O)c1oc2ccc(Br)cc2c1CSc1nnc(C)s1,17*,-52,-1,-0.43,2
Cc1c(CN2CCC(CO)(CCOc3ccccc3)CC2)[nH]c2c(Cl)cccc12,-1,.,.,.,.
CC(=O)Nc1ccc(OS(=O)(=O)c2ccc(C(C)(C)C)cc2)cc1,3,.,.,.,.
N#Cc1nc(Cc2ccccc2)oc1N1CCN(c2ccccc2)CC1,5,-33,-8,-0.75,.
O=C(CC1SC(=Nc2ccc(OC(F)F)cc2)N(CCC2=CCCCC2)C1=O)Nc1ccccc1F (stereo not drawn),11*,-13,1,0.47,2
COc1ccccc1-c1noc(CCC(=O)Nc2cccc(C(F)(F)F)c2)n1,23*,-42,-8,-1.6,1
CC(=O)C1=C(C)NC(SCC(=O)c2ccc(F)cc2)=C(C#N)C1CC(C)C (stereo not drawn),2,-9,9,-0.6,.
C/C(=N\OC(=O)c1ccc(Cl)cc1)c1sc(-c2ccccc2)nc1C,12*,-29,5,-0.09,4
CCCCC(=O)O[C@H]1CC[C@H]2[C@@H]3CCc4cc(O)ccc4[C@H]3CC[C@]12C,14*,-43,10,-1.1,7
COC(=O)c1cnn(-c2ccccc2)c1-n1cccc1C=O,1,.,.,.,.
Cc1ccc(NC(=O)c2sc3nc(CCl)[nH]c(=O)c3c2C)c(C)c1,1,.,.,.,.
COc1ccc(SCC(=O)c2cc(C)c(OC(=S)N(C)C)c(C)c2)cc1,8,-26,-6,-0.76,.
COC(=O)C/C=C/[C@@H](C)[C@@H](/C=N/OC[C@@H](C)[C@H](OCc1ccccc1)C(C)C)NS(=O)(=O)c1ccc(C)cc1,13*,-34,8,-0.39,5
CCc1ccccc1N1CCN(S(=O)(=O)c2cc(OC)ccc2OC)CC1,13*,-43,-5,-1,2
COc1cccc(CN(Cc2ccco2)C(c2ccc(F)cc2)c2nnnn2C(C)(C)C)c1 (stereo not drawn),14*,-51,-3,-0.11,3
Cc1ccc(-c2csc3ncnc(N4CCc5ccccc5C4)c23)cc1,4,-55,-1,-1,.
COc1cc(C2CC(=O)N(CC(=O)NCC3CCCO3)c3ccccc3S2)cc(OC)c1OC (stereo not drawn),0,.,.,.,.
Cc1ccc(N(CCCCN2C(=O)c3ccccc3C2=O)C(=O)c2ccc(Cl)s2)cc1,4,-5,1,0.28,.
N#Cc1nc(Cc2cccc3ccccc23)oc1N1CCCCC1,12*,-26,1,-1.4,3
O=C(O)/C=C/c1ccccc1Oc1ccc(Cl)cc1Cl,3,.,.,.,.
COc1ccc(OC)c(/C=C/C(=O)OCC(=O)Nc2cccc(Oc3ccccc3)c2)c1,13*,-19,4,0.05,3
Cc1nc2ncnn2c(C)c1CCC(=O)N1CCCCC1,0,-23,-2,0.32,.
CCN(C(=S)Nc1cc(S(=O)(=O)N2CCOCC2)ccc1Cl)c1cccc2ccccc12,2,-23,-1,-0.47,.
Cn1cccc1C(=O)OCc1cc(Cl)cc2c1OCOC2,12*,-47,-7,-1.5,4
